Assay results as given in ChEMBL document CHEMBL4431325, “Design and Synthesis of Orally Bioavailable 4-Methyl Heteroaryldihydropyrimidine Based Hepatitis B Virus (HBV) Capsid Inhibitors” (J Med Chem, 2016).

Legend:
[1] = Intrinsic clearance in mouse liver microsomes at 1 uM preincubated for 10 mins followed by NADPH addition measured up to 30 mins by LC-MS/MS analysis; assay type: ADME, Microsome; settings: read-out: CLH
[2] = Intrinsic clearance in human liver microsomes at 1 uM preincubated for 10 mins followed by NADPH addition measured up to 30 mins by LC-MS/MS analysis; assay type: ADME, Microsome; settings: read-out: CLH
[3] = Cmax in CD-1 mouse plasma at 5 mg/kg, iv administered as single dose by LC-MS/MS analysis; assay type: ADME, organism-based; set-up: dose 5 mg/kg, route intravenous
[4] = Cmax in CD-1 mouse plasma at 50 mg/kg, po administered as single dose by LC-MS/MS analysis; assay type: ADME, organism-based; set-up: dose 50 mg/kg, route oral
[5] = Clearance in CD-1 mouse plasma at 5 mg/kg, iv administered as single dose by LC-MS/MS analysis; assay type: ADME, organism-based
[6] = Volume of distribution at steady state in CD-1 mouse plasma at 5 mg/kg, iv administered as single dose by LC-MS/MS analysis; assay type: ADME, organism-based; settings: read-out: Vdss
[7] = Half life in CD-1 mouse plasma at 5 mg/kg, iv administered as single dose by LC-MS/MS analysis; assay type: ADME, organism-based
[8] = Half life in CD-1 mouse plasma at 50 mg/kg, po administered as single dose by LC-MS/MS analysis; assay type: ADME, organism-based
[9] = AUC (0 to t) in CD-1 mouse plasma at 5 mg/kg, iv administered as single dose by LC-MS/MS analysis; assay type: ADME, organism-based; settings: in vivo
[10] = AUC (0 to t) in CD-1 mouse plasma at 50 mg/kg, po administered as single dose by LC-MS/MS analysis; assay type: ADME, organism-based; settings: in vivo
[11] = Cmax in CD-1 mouse liver at 50 mg/kg, po administered as single dose by LC-MS/MS analysis; assay type: ADME, organism-based; set-up: dose 50 mg/kg, route oral
[12] = AUC (0 to t) in CD-1 mouse liver at 50 mg/kg, po administered as single dose by LC-MS/MS analysis; assay type: ADME, organism-based; settings: in vivo
[13] = Oral bioavailability in CD-1 mouse plasma at 50 mg/kg administered as single dose by LC-MS/MS analysis; assay type: ADME, organism-based
[14] = Drug uptake in CD-1 mouse lung at 5 mg/kg, iv or 50 mg/kg, po administered as single dose by LC-MS/MS analysis; assay type: ADME, organism-based; settings: in vivo
[15] = Drug uptake in CD-1 mouse heart at 5 mg/kg, iv or 50 mg/kg, po administered as single dose by LC-MS/MS analysis; assay type: ADME, organism-based; settings: in vivo
[16] = Drug uptake in CD-1 mouse brain at 5 mg/kg, iv or 50 mg/kg, po administered as single dose by LC-MS/MS analysis; assay type: ADME, organism-based; settings: in vivo
in vivo = settings: CD-1, mouse, other tissue, po, 50 mg/kg
[17] = Drug metabolism in human liver microsomes assessed as aromatization of dihydropyrimidine core at 1 uM preincubated for 10 mins followed by NADPH addition measured up to 30 mins by LC-MS/MS analysis; assay type: ADME, Microsome; settings: 0.5 h
[18] = Drug metabolism in mouse liver microsomes assessed as aromatization of dihydropyrimidine core at 1 uM preincubated for 10 mins followed by NADPH addition measured up to 30 mins by LC-MS/MS analysis; assay type: ADME, Microsome; settings: 0.5 h
[19] = Stability in CD-1 mouse liver by LC-MS/MS analysis; assay type: ADME, tissue-based
[20] = Oral bioavailability in CD-1 mouse plasma administered as single dose by LC-MS/MS analysis; assay type: ADME, organism-based
In short: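 CD-1 mice (18-25 g) were used, with three mice per time point. The i.v. dose (5 mg/kg) was given in 6% Solutol/ethanol (1:1) plus 94% saline, and the oral dose (50 mg/kg) in 1% RC591. Blood was sampled at nine (i.v.) or eight (p.o.) time points into heparin. Plasma was analysed by LC-MS/MS, and parameters including F were derived noncompartmentally.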

CLint scaled at 1 µM [1] | Compound | also measured
88 mL/min/kg | COC(=O)C1=C(CN2CCOCC2(C)C)NC(c2nccs2)=NC1(C)c1ccc(F)cc1 (stereo unspecified) | 
79 mL/min/kg | CC1(c2ccc(F)cc2)N=C(c2nccs2)NC(CN2CCOCC2)=C1C#N (stereo unspecified) | 
89 mL/min/kg | CC1(c2ccc(F)cc2)N=C(c2nccs2)NC(CN2CCOCC2)=C1c1ncco1 (stereo unspecified) | 
60 mL/min/kg | COC(=O)C1=C(CN2CCC[C@@H]2C(=O)O)NC(c2nccs2)=N[C@@]1(C)c1ccc(F)cc1 | 
61 mL/min/kg | COC(=O)C1=C(CN2CCOC[C@@H]2C(=O)O)NC(c2nccs2)=N[C@@]1(C)c1ccc(F)cc1 | 
80 mL/min/kg | COC(=O)C1=C(CN2CCOC[C@H]2C(=O)O)NC(c2nccs2)=N[C@@]1(C)c1ccc(F)cc1 | CLint scaled at 1 µM [2]: 4.1 mL/min/kg
24 mL/min/kg | COC(=O)C1=C(COC(C(=O)O)C(F)(F)F)NC(c2nccs2)=NC1(C)c1ccc(F)cc1 (stereo unspecified) | 
81 mL/min/kg | COC(=O)C1=C(CN2CCC(O)CC2)NC(c2nccs2)=NC1(C)c1ccc(F)cc1 (stereo unspecified) | 
89 mL/min/kg | COC(=O)C1=C(CN2CCC(F)(F)C2)NC(c2nccs2)=NC1(C)c1ccc(F)cc1 (stereo unspecified) | 
66 mL/min/kg | COC(=O)C1=C(CN2CCS(=O)(=O)CC2)NC(c2nccs2)=NC1(C)c1ccc(F)cc1 (stereo unspecified) | 
59 mL/min/kg | CC1(c2ccc(F)cc2)N=C(c2nccs2)NC(CN2CCOCC2)=C1C(N)=O (stereo unspecified) | 
84 mL/min/kg | COC(=O)C1=C(CN2CC3CC2CO3)NC(c2nccs2)=NC1(C)c1ccc(F)cc1 (stereo unspecified) | 
77 mL/min/kg | CNC(=O)C1=C(CN2CCOCC2)NC(c2nccs2)=NC1(C)c1ccc(F)cc1 (stereo unspecified) | 
83 mL/min/kg | COC(=O)C1=C(C)NC(c2nccs2)=NC1(C)c1ccc(F)c(F)c1 (stereo unspecified) | 
88 mL/min/kg | COC(=O)C1=C(CN2CCC(C(F)(F)F)C2)NC(c2nccs2)=NC1(C)c1ccc(F)cc1 (stereo unspecified) | 
79 mL/min/kg | COC(=O)C1=C(CN2CCCS2(=O)=O)NC(c2nccs2)=NC1(C)c1ccc(F)cc1 (stereo unspecified) | 
79 mL/min/kg | COC(=O)C1=C(COC2CCOC2)NC(c2nccs2)=NC1(C)c1ccc(F)cc1 (stereo unspecified) | 
80 mL/min/kg | COC(=O)C1=C(CN2CCOCC2=O)NC(c2nccs2)=NC1(C)c1ccc(F)cc1 (stereo unspecified) | 
83 mL/min/kg | COC(=O)C1=C(CN2CCC(O)C2)NC(c2nccs2)=NC1(C)c1ccc(F)cc1 (stereo unspecified) | 

CLint scaled at 1 µM [1] | Compound | also measured
14 mL/min/kg | COC(=O)C1=C(CN2CCC[C@H]2C(=O)O)NC(c2nccs2)=N[C@@]1(C)c1ccc(F)cc1 | CLint scaled at 1 µM [2]: 2.3 mL/min/kg
81 mL/min/kg | COC(=O)C1=C(CN2CCNC(=O)C2)NC(c2nccs2)=NC1(C)c1ccc(F)cc1 (stereo unspecified) | 
6 mL/min/kg | CC1(c2ccc(F)cc2)N=C(c2nccs2)NC(CN2CCOCC2)=C1C(=O)O (stereo unspecified) | 
88 mL/min/kg | CC(C)OC(=O)C1=C(CN2CCOCC2)NC(c2nccs2)=NC1(C)c1ccc(F)cc1 (stereo unspecified) | 
39 mL/min/kg | COC(=O)C1=C(CN2CCNCC2)NC(c2nccs2)=NC1(C)c1ccc(F)cc1 (stereo unspecified) | 
75 mL/min/kg | COC(=O)C1=C(C)NC(c2nccs2)=NC1(C)c1ccc(C#N)cc1 (stereo unspecified) | 
88 mL/min/kg | COC(=O)C1=C(CN2CCC(F)(F)CC2)NC(c2nccs2)=NC1(C)c1ccc(F)cc1 (stereo unspecified) | 
42 mL/min/kg | COC(=O)C1=C(CN(C)C2(C(=O)O)CC2)NC(c2nccs2)=NC1(C)c1ccc(F)cc1 (stereo unspecified) | 
88 mL/min/kg | COC(=O)C1=C(CN2CC(OC)C2)NC(c2nccs2)=NC1(C)c1ccc(F)cc1 (stereo unspecified) | 
69 mL/min/kg | COC(=O)C1=C(Cn2ccnc2)NC(c2nccs2)=NC1(C)c1ccc(F)cc1 (stereo unspecified) | 
90 mL/min/kg | COC(=O)C1=C(CN2CC(F)(F)C[C@H]2C(=O)OC)NC(c2nccs2)=N[C@@]1(C)c1ccc(F)cc1 | CLint scaled at 1 µM [2]: 23 mL/min/kg
57 mL/min/kg | COC(=O)C1=C(C)NC(c2nccs2)=NC1(C)c1ccc(S(C)(=O)=O)cc1 (stereo unspecified) | 
81 mL/min/kg | COC(=O)C1=C(COCC(F)(F)F)NC(c2nccs2)=NC1(C)c1ccc(F)cc1 (stereo unspecified) | 
 | COC(=O)C1=C(C)NC(c2ncc(F)cc2F)=N[C@H]1c1ccc(F)cc1Cl | Drug metabolism [17]: Metabolite_Detected; Drug metabolism [18]: Metabolite_Detected; Stability [19]: Unstable
88 mL/min/kg | COC(=O)C1=C(CN2CCCCC2)NC(c2nccs2)=NC1(C)c1ccc(F)cc1 (stereo unspecified) | 
85 mL/min/kg | COC(=O)C1=C(C)NC(c2nccs2)=NC1(C)c1ccc(Cl)cc1 (stereo unspecified) | 
89 mL/min/kg | COC(=O)C1=C(CN2CCOCC2)NC(c2nccs2)=N[C@@]1(C)c1ccc(F)c(F)c1 | 
89 mL/min/kg | COC(=O)C1=C(CN2CCCC(F)(F)C2)NC(c2nccs2)=NC1(C)c1ccc(F)cc1 (stereo unspecified) | 
81 mL/min/kg | COC(=O)C1=C(CN2CCOCC2)NC(c2nccs2)=N[C@@]1(C)c1ccc(F)cc1 | bioavailability [20]: 1.5%

Compound | CLint scaled at 1 µM [1] | also measured
COC(=O)C1=C(CN2CC(F)(F)C[C@H]2C(=O)O)NC(c2nccs2)=N[C@@]1(C)c1ccc(F)cc1 | 84 mL/min/kg | Cmax [3]: 12400 ng/mL; Cmax [4]: 2470 ng/mL; CLint scaled at 1 µM [2]: 12 mL/min/kg; clearance [5]: 55.3 mL/min/kg; Vd [6]: 0.22 L/kg; half-life [7]: 10.8 min; half-life [8]: 48 min; AUCt [9]: 1500 µg/L/h; AUCt [10]: 5420 µg/L/h; Cmax [11]: 41200 ng/mL; AUCt [12]: 107000 µg/L/h; bioavailability [13]: 36%; Drug uptake [14]: Not Active; Drug uptake [15]: Not Active; Drug uptake [16]: Not Active; Kp (in vivo): 20
